# In paper PMC4363178 (Biochemical and biophysical research communications, 2015):
# Peptide text beside a SMILES is read from it.
# Assays:
# [1] = molecular target: T1, PDZ1 of mouse ZO2 (M-ZO2PDZ1) (Mus musculus, UniProt Q9Z0U1); experiment: NMR titration; format: binding; settings: for Decrease of chemical shift change of R87 relative to wild-type Cln1-C: same concentration of wild-type Cln1-C, stated jointly for the two mutants
# T1 sequence (Q9Z0U1 1-102): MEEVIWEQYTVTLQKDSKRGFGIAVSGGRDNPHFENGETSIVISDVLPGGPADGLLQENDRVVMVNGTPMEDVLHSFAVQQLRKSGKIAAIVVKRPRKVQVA
# Procedure, shortened: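 His-tag-cleaved mouse ZO2 PDZ1 from E. coli BL21(DE3), 15N-labelled in M9 medium, at 0.1 mM in pH 5.2 buffer (50mM phosphate, 50mM NaCl, 0.2mM EDTA). Unmodified peptides (>95% pure; 50 mM stock) were added stepwise up to 12:1 peptide:protein, with ≤10% total dilution. A 1H-15N HSQC was recorded at each point at 600 MHz and 298K. Composite shift = {[δHN]^2 + [0.17 δN]^2}^1/2.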
# [2] = molecular target: PDZ1 domain of mouse ZO2 (M-ZO2PDZ1) (mouse) (UniProt Q9Z0U1); experiment: NMR titration
# Chain of PDZ1 domain of mouse ZO2 (M-ZO2PDZ1) (mouse) (Q9Z0U1 1-104): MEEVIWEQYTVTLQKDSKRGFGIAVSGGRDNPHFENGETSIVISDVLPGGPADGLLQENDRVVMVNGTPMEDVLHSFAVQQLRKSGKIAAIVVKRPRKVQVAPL
Kd [1] [µM],Decrease of chemical shift change of R87 relative to wild-type Cln1-C [1] [fold],Compound,also measured
500 ± 250,–,C[C@H](NC(=O)[C@H](Cc1ccc(O)cc1)NC(=O)[C@H](CC(=O)O)NC(=O)[C@H](CCCCN)NC(=O)CNC(=O)[C@H](CO)NC(=O)[C@H](CO)NC(=O)[C@@H]1CCCN1)C(=O)O [Cln1-C-YA] (H-PSSGKDYA-OH),–
150 ± 50,–,CC[C@H](C)[C@H](N)C(=O)N[C@@H](CC(C)C)C(=O)N[C@@H](CCCNC(=N)N)C(=O)N[C@@H](CCCCN)C(=O)N[C@@H](CCCNC(=N)N)C(=O)N[C@@H](CCC(=O)O)C(=O)N[C@@H](Cc1ccc(O)cc1)C(=O)N[C@H](C(=O)O)C(C)C [PMP22-YV] (H-ILRKREYV-OH),–
–,22,PSSGKDAA [Cln1-C-AA],–
–,22,PSSGKDVY [Cln1-C-VY],–
–,–,mutant PMP22 C-terminal peptide PMP22-M1 (ILRKREYV),Kd [2]: 150 µM
